ANO1 block: TMEM16A chloride channel inhibitors, primary screen, cell-based, HTS; HEK293 TMEM16A/YFP iodide influx fluorescence, ionomycin; 310,000 tested, 1.2% active; AID 588511, 2011; Anoctamin-1 (Mus musculus), Q8BHY3; normalized B-score (activity score, 25-100; higher = stronger inhibition) at 10 µM;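 active means ratio plate-corrected score three or more library SD toward inhibition, starting fluorescence score within five deviations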;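 further: score derived from kinetic fluorescence span divided by baseline fluorescence per well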
VIM-2 inh: VIM-2 metallo-beta-lactamase inhibitors, primary screen, biochemical, epi-absorbance readout, Pseudomonas aeruginosa enzyme; inhibition, % at 5.6 µM; purified VIM-2, nitrocefin hydrolysis, epi-absorbance fluorescence; 290,000 tested, 0.89% active;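 active means inhibition above the mean of all tested compounds plus 3 SD, cutoff set per screening run, cut at about 7.5% in these data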;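 further: red hydrolysis product quenches plate fluorescence so inhibitors raise well fluorescence; 0% = enzyme with DMSO and 100% = DMSO without enzyme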
TMEM16A act: TMEM16A chloride channel activators or potentiators, primary screen, cell-based, HTS | 340,000 tested, 0.3% active | HEK293 TMEM16A/YFP-H148Q/I152L, iodide quench fluorescence; active compounds read low | B-score at 10 µM | AID 623877, 2012;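 active means fluorescence-ratio B-score plate-corrected deviation score at least 3 library SD below zero, with starting fluorescence score within 5 deviations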;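 further: channel opened by trigger with iodide after compound preincubation; score built on the fluorescence ratio of max minus min over baseline; more negative score means more quench and so TMEM16A activation or potentiation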
CHT PAM: CHT positive allosteric modulators, primary screen, cell-based, membrane potential dye, choline EC20. High affinity choline transporter 1 (Homo sapiens), Q9GZV3. CHT-expressing cells; active compounds read high; LV-AA mutant CHT in HEK293 cells. B-score at 10 µM. 310,000 tested, 0.49% active. AID 488977, 2010;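 active means initial fluorescence not abnormally high and integrated response B-score, plate-corrected, over 3 SD above library mean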
IMP-1 inh-1: IMP-1 metallo-beta-lactamase inhibitors, primary screen, biochemical, epi-absorbance readout, Pseudomonas aeruginosa enzyme. metallo-beta-lactamase IMP-1 (Pseudomonas aeruginosa). purified IMP-1, nitrocefin hydrolysis, epi-absorbance fluorescence. inhibition, % at 5.6 µM. 290,000 tested, 0.45% active. AID 1556, 2009;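 active means inhibition above the mean plus 3 SD of all compounds in the same screening run, cut at about 4.5% in these data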;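 further: 0% = IMP-1 with DMSO and 100% = DMSO wells lacking enzyme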
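System: Purified recombinant IMP-1 metallo-beta-lactamase enzyme | Measured by: Fluorescence quenching readout, ex 480/em 530 nm | Replication: Singlicate | Incubation: 15 min preincubation plus 25 min reaction at 25 °C | Evaluation: Percent inhibition from optical density relative to buffer-blank wells | Benchmarks: DMSO with and without IMP-1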
CHT block: inhibitors of human choline transporter CHT; High affinity choline transporter 1 (Homo sapiens), Q9GZV3; CHT-expressing cells, membrane potential dye, choline response; active compounds read low; 310,000 tested, 0.86% active; B-score at 10 µM;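 active means B-score over 3 SD under the library average, and starting fluorescence ratio not unusually high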;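 further: choline stimulus applied at its EC90 after an EC20 pre-addition; B-score computed on integrated fluorescence ratio after choline addition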
IMP-1 inh-2: IMP-1 metallo-beta-lactamase inhibitors, confirmation, selectivity assay for selective VIM-2 inhibitor project, biochemical, epi-absorbance readout, triplicate; shares compounds with VIM-2 inh; purified IMP-1, nitrocefin hydrolysis, epi-absorbance fluorescence; inhibition, % at 5.6 µM; 1,300 tested, under 10 active; call rule not given here;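 further: 0% = enzyme with vehicle and 100% = vehicle without enzyme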
VIM-2 FRET inh: VIM-2 inhibitors in FRET format, confirmation, artefact control for selective VIM-2 inhibitor project, biochemical, epi-absorbance artifact exclusion; AID 1857, 2009; 1,300 tested, 23% active; shares compounds with VIM-2 inh; inhibition, % at 5.6 µM; purified VIM-2, CCF2 FRET substrate hydrolysis;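 active means inhibition above the mean of all tested compounds plus 3 SD, cut at about 19% in these data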;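 further: 0% = VIM-2 plus DMSO and 100% = no enzyme wells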
TEM-1 counter-1: TEM-1 serine beta-lactamase inhibitors, counter-screen for VIM-2 inhibitor project, biochemical, epi-absorbance, HTS | inhibition, % at 5.6 µM | Purified TEM-1, nitrocefin hydrolysis, epi-absorbance fluorescence | 1,300 tested, 3% active | shares compounds with VIM-2 inh | AID 1866, 2009;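 active means inhibition above that campaign's mean inhibition plus 3 SD, cut at about 0.46% in these data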;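 further: 0% = TEM-1 with DMSO and 100% = TEM-1 with 100 µM potassium clavulanate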
Target sequence (P62593 whole entry, looked up): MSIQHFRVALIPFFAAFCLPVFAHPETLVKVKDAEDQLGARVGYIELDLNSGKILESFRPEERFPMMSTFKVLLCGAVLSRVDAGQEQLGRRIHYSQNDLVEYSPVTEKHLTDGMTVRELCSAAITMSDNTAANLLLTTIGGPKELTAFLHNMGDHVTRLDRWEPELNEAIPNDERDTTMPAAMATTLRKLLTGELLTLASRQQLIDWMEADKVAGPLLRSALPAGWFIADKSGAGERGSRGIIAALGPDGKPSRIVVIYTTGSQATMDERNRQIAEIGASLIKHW
VIM-2 inh conf: VIM-2 metallo-beta-lactamase inhibitors, confirmation, biochemical, epi-absorbance, hits shared with IMP-1 screen; inhibition, % at 5.6 µM; 1,300 tested, 96% active; purified VIM-2, nitrocefin hydrolysis; shares compounds with VIM-2 inh;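 active means inhibition of the VIM-2 beta-lactamase enzyme above about 11% from the earlier first-round screen, limit read from the data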;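 further: 0% = VIM-2 with DMSO and 100% = buffer wells without enzyme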
VIM-2 inh confirm: P. aeruginosa VIM-2 enzyme inhibition – biochemical, epi-absorbance, HTS, confirmation; shares compounds with IMP-1 inh-1; purified VIM-2 enzyme, nitrocefin absorbance; inhibition, % at 5.6 µM; 200 tested, 73% active; in the data active means inhibition above about 8%;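 further: 0% = enzyme with vehicle and 100% = no enzyme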
TEM-1 counter-2: Serine beta-lactamase TEM-1 inhibition, biochemical epi-absorbance counter-screen for IMP-1/VIM-2 inhibitor program | shares compounds with IMP-1 inh-1 | TEM-1 beta-lactamase, nitrocefin absorbance inhibition | inhibition, % at 5.6 µM | 200 tested, 50% active | AID 2184, 2009; in the data active means inhibition above about 0.66%
IMP-1 confirm: IMP-1 metallo-beta-lactamase inhibitors, confirmation, biochemical, epi-absorbance, hits shared with VIM-2 screen; shares compounds with IMP-1 inh-1; purified IMP-1 enzyme, absorbance substrate hydrolysis; inhibition, % at 5.6 µM; 200 tested, 60% active; in the data active means inhibition above about 4.9%;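 further: 0% = enzyme with vehicle and 100% = vehicle without enzyme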
TMEM16A reconf: TMEM16A chloride channel inhibitors, confirmation, cell-based, re-confirmation; shares compounds with ANO1 block; HEK293 TMEM16A/YFP-H148Q, iodide quench fluorescence; ionomycin added to raise cell calcium; inhibition, % at 10 µM; 2,300 tested, 39% active; AID 652189, 2013;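 active means mean duplicate percent inhibition, scaled so buffer wells are 0 and the reference blocker 100, over three buffer SD above buffer mean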
HEK293 Ca mobil: calcium mobilization in TMEM16A/YFP HEK293 cells, confirmation, counter-screen for TMEM16A inhibitor project; shares compounds with ANO1 block; Fluo4 calcium mobilization; calcium response (% of ionomycin), % at 10 µM; 2,300 tested, 2% active; AID 652231, 2013;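 active means duplicate-averaged calcium signal over 20% of the ionomycin maximum, relative to buffer baseline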;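 further: each well's signal is peak minus trough fluorescence divided by its pre-addition baseline; 0% = buffer wells and 100% = ionomycin wells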
Parental YFP cnt: iodide YFP quench changes in parental YFP-HEK293, counter-screen for TMEM16A inhibitor project, cell-based; shares compounds with ANO1 block; AID 652233, 2013; YFP ratio F(max-min)/F0 at 10 µM; 2,300 tested, under 10 active; ionomycin;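 active means yellow fluorescent protein signal ratio exceeding the buffer control mean by over 5 SD of those controls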;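 further: ratio is mean of duplicate wells from kinetic YFP trace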
ClC-1 rat inh: ClC-1 chloride channel inhibition, selectivity assay for TMEM16A inhibitor project, cell-based, voltage-dependent ClC-1. shares compounds with ANO1 block. CHO ClC-1-YFP, iodide influx fluorescence quench; iodide control reads 0, buffer control 100. ratio percent, % at 10 µM. 2,300 tested, under 10 active;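 active means duplicate-mean ratio percent above the mean of iodide-only control wells, which defines zero, plus 5 of their SD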;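 further: higher percent means stronger block of ClC-1 iodide influx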
Starred values were filed as active, the others as inactive. Shown are actives, neighbours in structure and some others; about 3.4% of the full set was active somewhere.

For Cc1cccnc1CN1CCN(C(=O)c2cc(COc3ccc4ncccc4c3)on2)CC1 the results were ANO1 block 25*, VIM-2 inh 47.8*, TMEM16A act inactive, CHT PAM inactive, IMP-1 inh-1 -3.1, CHT block inactive, IMP-1 inh-2 -3.4, VIM-2 FRET inh -20.5, TEM-1 counter-1 -3.8, VIM-2 inh conf 63.8*, TMEM16A reconf 22.0%*, HEK293 Ca mobil inactive, Parental YFP cnt -1.13 and ClC-1 rat inh -39.5.
For CC(C)Cn1c(=O)c(CCC(=O)Nc2ccc(N3CCOCC3)cc2)nc2cc(Cl)ccc21 the results were ANO1 block inactive, VIM-2 inh -2.0, TMEM16A act inactive, CHT PAM inactive, IMP-1 inh-1 0.3 and CHT block inactive.
Screening N#Cc1nc(COc2ccccc2F)oc1NCCCn1ccnc1 returned ANO1 block 100*, VIM-2 inh 10.1*, CHT PAM inactive, IMP-1 inh-1 38.7*, CHT block inactive, VIM-2 inh confirm 2.0, TEM-1 counter-2 -2.3, IMP-1 confirm 0.2, TMEM16A reconf inactive, HEK293 Ca mobil inactive, Parental YFP cnt -1.22 and ClC-1 rat inh -8.5.
Screening NC(=O)COC(=O)c1cccc(S(=O)(=O)N2CCN(c3ccc(F)cc3)CC2)c1 returned ANO1 block inactive, VIM-2 inh -2.3, TMEM16A act inactive, CHT PAM inactive, IMP-1 inh-1 -1.5 and CHT block inactive.
Screening O=C1c2cccc3c(N4CCCCC4)ccc(c23)C(=O)N1CCO returned ANO1 block inactive, VIM-2 inh 12.8*, TMEM16A act inactive, CHT PAM inactive, IMP-1 inh-1 0.7, CHT block inactive, IMP-1 inh-2 0.1, VIM-2 FRET inh 2.3, TEM-1 counter-1 -4.8, VIM-2 inh conf 25.3*, TMEM16A reconf inactive, HEK293 Ca mobil inactive, Parental YFP cnt -1.12 and ClC-1 rat inh -49.5.

Compound activity (PubChem)
